Exocytosis inh: lytic granule exocytosis inhibition; TALL-104 LAMP-1 surface exposure, flow cytometry; cells stimulated with thapsigargin and PMA; inhibition, % at 10 µM; 360,000 compounds, 0.66% hits; AID 651702;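 active means inhibition above about 55%, limit read from the data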
rCAG binder: binds r(CAG) RNA repeats; r(CAG) RNA repeat, TO-PRO-1 dye displacement fluorescence; inhibition, % at 3 µM; 370,000 compounds, 1.3% hits;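 active means inhibition above the plate cutoff, the mean of all test compounds on that plate plus 3 SD, cut at about 35% in these data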;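 further: higher means more dye released from RNA so lower well fluorescence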
T cell HTS: T cell immune modulation candidate; 2C CD8+ T cell-vesicle binding, flow cytometry; hits give low values; response (vesicle binding), % at 7 µM; 330,000 compounds, 0.068% hits; AID 2052;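 active means response, share of CD8 T cells binding vesicles, and their 90th percentile fluorescence all below set limits, cut at about 80% in these data, passing the limit was not always enough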;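 further: values below 100% mean blocked vesicle binding to the CD8+ T cells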
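Assay system: 2C TCR transgenic mouse naive CD8+ T cells, MACS-purified | Read-out: CD8+ gate FL2 mean fluorescence as % of same-row positive control | Signal: High-throughput flow cytometry with anti-B7-1 and anti-CD8 staining | Timing: Binding step 1.5 h, 37 °C, antibody labelling 20 min, ice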
V-ATPase pHluor: alters yeast V-ATPase proton transport | S. cerevisiae, pHLuorin cytosolic pH fluorescence | response, % at 10 µM | 350,000 compounds, 0.37% hits; in the data active means response mostly above about 7.3%, no sharp cut-off; inactive means mostly below about 5.4%; further: actives read high
Beta2AR agonist: agonists of human beta-2 adrenergic receptor inducing internalization; P07550; Am2.2-beta2AR cells, FAP receptor internalization, flow cytometry; response, % (test concentration not listed); 340,000 compounds, 0.43% hits;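 active means response above a set limit, near 3 SD of response in nonfluorescent compounds, cut at about 42% in these data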
Target sequence (P07550 whole entry, looked up): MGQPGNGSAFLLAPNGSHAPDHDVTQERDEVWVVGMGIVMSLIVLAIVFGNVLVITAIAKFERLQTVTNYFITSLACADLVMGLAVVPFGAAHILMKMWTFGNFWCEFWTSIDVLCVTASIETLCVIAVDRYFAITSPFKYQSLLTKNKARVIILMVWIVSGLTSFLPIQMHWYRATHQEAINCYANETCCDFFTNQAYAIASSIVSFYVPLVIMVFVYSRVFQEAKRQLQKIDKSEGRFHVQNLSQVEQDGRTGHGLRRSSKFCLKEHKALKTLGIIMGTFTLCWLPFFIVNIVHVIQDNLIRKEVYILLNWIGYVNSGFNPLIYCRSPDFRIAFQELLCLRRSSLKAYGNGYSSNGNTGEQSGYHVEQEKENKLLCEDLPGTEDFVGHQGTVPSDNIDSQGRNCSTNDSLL
MPTP block: inhibitors of mitochondrial permeability transition pore; isolated mouse mitochondria, Ca2+ swelling absorbance, 30 min; inhibition, % at 10 µM; 360,000 compounds, 1.4% hits; AID 602449;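 active means inhibition of 50% or more, scaled per plate between neutral and stimulator controls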
Beta2AR ag CP1: human beta-2 adrenergic receptor agonism, cherry pick | shares compounds with Beta2AR agonist | Am2.2-beta2AR cells, FAP surface receptor, flow cytometry; hits give low values | percent response (surface receptor), % at 10 µM | 1,100 compounds, 25% hits;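 active means surface receptor percent response at or below 58%, roughly 3 SD from nonfluorescent compounds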
FAP fluor counter: flagged in Am2.2 fluorescence counterscreen for beta-2AR agonists; shares compounds with Beta2AR agonist; Am2.2 cells, FAP fluorogen flow cytometry; hits give low values; 1,100 tested, under 10 active; calls only at 10 µM; AID 588765;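 active means percent response below a set limit in fluorescence channel 1 and below 50% in channel 8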
Hits are given with their value; . = inactive; / = no result given. Compounds with a hit are over-represented: about 3.8% of the library has one in this group of screens.

SMILES | Exocytosis inh | rCAG binder | T cell HTS | V-ATPase pHluor | Beta2AR agonist | MPTP block | Beta2AR ag CP1 | FAP fluor counter
COC(=O)[C@H]1C[C@@]2(Oc3ccc(Br)cc3)c3ccccc3N(C(=O)OC(C)(C)C)[C@H]2N1C(=O)OC(C)(C)C | / | . | / | / | / | / | / | /
COC(=O)c1ccc2c(=O)[nH]c(CSc3nc(-c4ccc(F)cc4)cs3)nc2c1 | . | . | 78 | . | 64 | . | . | .
O=C(CCCCCn1c(=S)[nH]c2ccccc2c1=O)NCc1ccc2c(c1)OCO2 | . | . | . | . | 113 | . | 29 | .
CCOC(=O)N1CCN(c2nnc(-c3ccc(C)cc3)c3ccccc23)CC1 | . | . | . | . | 45 | . | 33 | .
CCOC(=O)c1c(-c2ccccc2)oc2ccc(O)c(CN3CCCC3)c12 | . | . | . | . | 95 | . | . | .
O=C(O)CC1S/C(=N/N=C/C=C/c2ccccc2[N+](=O)[O-])NC1=O (stereo not drawn) | . | . | . | . | . | . | / | /
CCOC(=O)C1=C(C(=O)OCC)C2N(Cc3ccc(C#N)cc3)c3ccccc3[C@@]23C[C@@H](C(=O)OC)N(S(=O)(=O)c2c(C)noc2C)C3=N1 (stereo partly drawn) | / | . | / | / | / | / | / | /
C=CCc1ccc(OCCOc2ccc(/C=N/n3cnnc3)cc2OCC)c(OC)c1 | . | . | . | . | 57 | . | 33 | .
CCN(CC)S(=O)(=O)c1ccc(F)cc1 | . | . | . | . | . | . | / | /
CCN(CC)S(=O)(=O)c1cc(C(=O)Nc2cc(Cl)ccc2N2CCN(C)CC2)ccc1Cl | . | . | . | . | 74 | . | 20 | .
CCOC(=O)Nc1ccc2c(c1)[C@@]1(CC(=O)N(CC(C)C)C1c1ccccc1)C(=O)N2C (stereo partly drawn) | / | . | / | / | / | / | / | /
Cc1ccc(C)n1-c1ccccc1N | / | / | . | / | / | / | / | /
Cc1cccc(CN2CCC(Oc3ccc(C(=O)N4CCCCC4)cc3)CC2)c1 | . | . | . | . | . | . | . | .
CN(C)CCCN(C(=O)c1ccc(S(=O)(=O)N2CCc3ccccc32)cc1)c1nc2ccc(F)cc2s1 | . | . | . | . | . | . | / | /
O=C(COC(=O)c1ccccc1C(=O)c1ccc(Cl)c([N+](=O)[O-])c1)NC1CCCCCC1 | . | . | . | . | 53.0 | . | 9.7 | .
Cc1ccc(C(=O)OCC(=O)Nc2nc(-c3ccccc3)cs2)cc1NC(=O)c1ccco1 | . | . | . | . | 53.7 | . | 37.6 | .
O=C(c1ccc(F)cc1F)N(Cc1ccccn1)CC1CCCO1 (stereo not drawn) | / | . | / | / | / | / | / | /
COc1ccccc1C/C(N)=N/OC(=O)c1ccc(C)c([N+](=O)[O-])c1 | . | . | . | . | . | . | / | /
COc1cc(NC(=O)C2CCN(c3nnc(-n4cccc4)s3)CC2)cc(OC)c1 | / | . | / | / | / | / | / | /
Cc1ccc(OCC(O)Cn2c(=N)n(Cc3ccccc3)c3ccccc32)cc1 (stereo not drawn) | . | . | . | . | 55 | . | 17 | .
COC(=O)CSc1nc(N)c(C#N)c(-c2ccc(O)cc2)c1C#N | . | . | . | . | 67 | . | . | .
CCCCOc1cccc(C(=O)Nc2ccc(NC(=O)c3cccs3)cc2)c1 | . | . | . | . | 79.5 | . | 21.4 | .
OCCN1CN(c2ccccc2)C(=S)N(c2ccccc2)C1 | / | . | / | / | / | / | / | /
O=C(c1cc2c(=O)n3ccccc3nc2s1)N1CCN(Cc2ccc3c(c2)OCO3)CC1 | . | . | . | . | 74.2 | . | 24.0 | .
COc1cc(C(=O)Nc2nc3ccccc3s2)ccc1OCc1c(C)noc1C | . | . | . | . | 53 | . | . | .
SMILES | Exocytosis inh | rCAG binder | T cell HTS | V-ATPase pHluor | Beta2AR agonist | MPTP block | Beta2AR ag CP1 | FAP fluor counter
COC(=O)C1=C(C)N(Cc2ccccc2C(F)(F)F)C(=NCc2ccccc2)NC1c1ccc(Cl)cc1 (stereo not drawn) | / | . | / | / | / | / | / | /
COC(=O)[C@]12C[C@H](CC(=O)NCCCN3CCCC3=O)C(=O)N(Cc3ccc4c(c3)OCO4)C1=C[C@H](C(C)(C)C)O[C@@H]2C | / | . | / | / | / | / | / | /
O=C(CN1CCCCC1)N1CCCc2c1c(=O)oc1ccc(OCc3ccccc3)cc21 | . | . | . | . | . | . | / | /
CC(Oc1ccc(Cl)cc1Cl)c1nc(-c2ccc(NC(=O)c3ccccn3)cc2)no1 (stereo not drawn) | . | . | . | . | 82.3 | . | 9.7 | .
Clc1cccc(-c2nnc(SCc3nc4ccccc4[nH]3)n2Cc2ccco2)c1 | . | . | . | . | 55 | . | 56 | .
CCOC(=O)C1=C(C)N=c2s/c(=C/c3ccc(OCC(=O)O)cc3)c(=O)n2C1c1ccc(SC)cc1 (stereo not drawn) | . | / | . | . | . | . | / | /
CCCCCc1cccc2[nH]cc(-c3ccccc3)c12 | / | . | / | / | / | / | / | /
O=C(Nc1ccc([N+](=O)[O-])cc1Cl)c1cccc([N+](=O)[O-])c1 | . | . | / | . | / | . | / | /
C#CCNC(=O)C[C@H]1C[C@@]2(C(=O)OC)C(=C[C@H](C(C)(C)C)O[C@@H]2C)N(Cc2ccc3c(c2)OCO3)C1=O | / | . | / | / | / | / | / | /
CN1C(c2ccccc2)CC2CN(c3ccccc3)C(=O)C21 (stereo not drawn) | / | . | / | / | / | / | / | /
CCOC(=O)C1=C(C)N=c2s/c(=C/c3ccccc3)c(=O)n2C1c1ccc(OC)c(OC)c1 (stereo not drawn) | . | . | . | . | . | . | / | /
CC(C)(C)S(=O)N1Cc2cc(C(=O)Nc3ccc(-c4ccccc4)cc3)nc(-c3cccc(-c4cc5ccccc5o4)c3)c2[C@@H]1CCO (stereo partly drawn) | . | . | / | / | / | . | / | /
Cc1ccc(NC(=O)CN2C(=O)/C(=C3\SC(=S)N(C4CCS(=O)(=O)C4)C3=O)c3ccccc32)cc1 (stereo not drawn) | . | . | / | . | 49 | . | . | .
COc1ccc(NC(=O)c2ccccc2Oc2ccccc2)c(OC)c1 | . | . | . | . | . | . | / | /
CCc1noc(C)c1C(=O)Nc1ccc(S(=O)(=O)N2CCCC(C)C2)cc1 (stereo not drawn) | . | . | . | . | . | . | / | /
CN(c1ccccc1)c1ccc(/C=N/NC(=O)CC#N)cc1 | . | . | . | . | . | . | . | .
O=C(NCc1cccs1)C1CCC(CNS(=O)(=O)c2cccc3cccnc23)CC1 (stereo not drawn) | / | . | / | / | / | / | / | /
COC(=O)[C@]12C[C@H](CC(=O)NCCc3ccccc3OC)C(=O)N(Cc3ccc(Cl)cc3Cl)C1=C[C@H](C(C)C)O[C@@H]2C1CC1 | / | . | / | / | / | / | / | /
O=C(c1ccc(-c2ccc([N+](=O)[O-])cc2)o1)N1CCCCCCC1 | . | . | . | . | 51.7 | . | . | .
O=C(Nc1ccc2oc(-c3ccncc3)nc2c1)c1ccc2c(c1)OCO2 | . | . | . | . | . | . | . | .
CCC(C)(C)C(=O)N1CCC(C(=O)NC2CCCc3ccccc32)CC1 (stereo not drawn) | / | . | / | / | / | / | / | /
CN(CCO)c1cccc2c1S(=O)(=O)N(Cc1cn(Cc3cccc(F)c3)nn1)Cc1ccccc1O2 | / | . | / | / | / | / | / | /
O=C(O)c1ccc(Cl)c(S(=O)(=O)Nc2ccc(S(=O)(=O)N3CCCC3)cc2)c1 | . | . | . | . | . | . | / | /
CC1CCN(c2ccc(C(=O)O)cc2NS(=O)(=O)c2ccccc2[N+](=O)[O-])CC1 | / | . | / | / | / | / | / | /
Cc1ccc(S(=O)(=O)NC(C)(C)CN2CCC(Cc3ccccc3)CC2)cc1 | . | . | . | . | 50 | . | . | .

Source: PubChem BioAssay
